Here are results for one compound from ChEMBL document CHEMBL1130049, “Synthesis and oral efficacy of a 4-(butylethylamino)pyrrolo[2,3-d]pyrimidine: a centrally active corticotropin-releasing factor1 receptor antagonist” (J Med Chem, 1997).

Series [1] deals with Corticotropin-releasing factor receptor 2 (Rattus norvegicus, UniProt P47866). The series is described as follows: Inhibition of binding of [125I]-Tyr0-sauvagine to Corticotropin releasing hormone receptor 2 (CRF2).
In series [2] the target is T1, Corticotropin-releasing factor receptor 1 (Rattus norvegicus, UniProt P35353).
T1 sequence (P35353 whole entry): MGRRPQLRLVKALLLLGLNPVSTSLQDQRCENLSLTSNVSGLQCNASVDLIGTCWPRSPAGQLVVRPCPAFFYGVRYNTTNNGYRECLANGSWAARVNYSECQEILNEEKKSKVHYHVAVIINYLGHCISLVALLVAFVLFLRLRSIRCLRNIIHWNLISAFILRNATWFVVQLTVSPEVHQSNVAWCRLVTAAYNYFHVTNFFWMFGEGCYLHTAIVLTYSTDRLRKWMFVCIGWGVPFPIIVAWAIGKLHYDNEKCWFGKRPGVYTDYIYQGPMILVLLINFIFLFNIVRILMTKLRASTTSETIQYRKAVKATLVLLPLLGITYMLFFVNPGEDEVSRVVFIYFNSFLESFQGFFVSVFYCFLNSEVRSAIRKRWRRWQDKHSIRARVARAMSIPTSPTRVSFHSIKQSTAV
The series is described as follows: Inhibition of binding of 70 pM [125I]-Try0-o-Corticotropin-releasing Factor (CFR) to Corticotropin releasing hormone receptor 1 in Rat brain membrane. In kind it is cell membranes.

A short description of series [3]: Maximal plasma concentration in rat. In kind it is ADME, organism-based. Put shortly:
(§1)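 Male Sprague-Dawley rats (300–350 g) had jugular cannulae placed under pentobarbital the day before dosing. Groups of n = 4 got 5 mg/kg iv bolus (DMSO/emulphor/saline 5:5:90) or 10 mg/kg po (DMSO/emulphor/water 5:5:90). Serial plasma was taken to 24 h (iv) or 8 h (po) and assayed by HPLC-UV at 300 nm. AUC was by linear trapezoid, CL = dose/AUC, Vdss = CL×MRT, and F from dose-normalised po/iv AUC.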

The species entered for series [4] is Rattus norvegicus. Briefly: Half life in rat. The class given is ADME, organism-based. The following applies: in vivo. Put shortly: as §1
The species entered for series [5] is Rattus norvegicus. The series is described as follows: Volume of distribution in steady state in rat. In kind it is ADME, organism-based. The following applies: in vivo. The method in brief: as §1
Series [6] in a line: Plasma clearance in rat. The class given is ADME, organism-based. Put shortly: as §1
A short description of series [7]: Oral bioavailability in rat. The following applies: in vivo, read-out: Bioavailabiility. In kind it is ADME, organism-based. Put shortly:
as §1

Chain of Corticotropin-releasing factor receptor 2 (P47866 whole entry): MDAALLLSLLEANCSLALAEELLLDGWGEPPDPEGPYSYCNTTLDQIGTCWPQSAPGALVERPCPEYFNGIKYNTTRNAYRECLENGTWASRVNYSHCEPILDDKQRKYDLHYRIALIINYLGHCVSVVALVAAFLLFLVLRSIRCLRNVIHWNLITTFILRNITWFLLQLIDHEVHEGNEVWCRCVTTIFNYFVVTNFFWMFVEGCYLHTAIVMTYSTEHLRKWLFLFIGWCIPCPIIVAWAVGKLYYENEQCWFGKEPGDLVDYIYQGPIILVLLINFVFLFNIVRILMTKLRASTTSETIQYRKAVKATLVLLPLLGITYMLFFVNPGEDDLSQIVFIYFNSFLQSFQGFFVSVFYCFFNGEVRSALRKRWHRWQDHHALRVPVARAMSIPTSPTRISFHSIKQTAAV

The term Ki denotes a measure of affinity in units of concentration, obtained from inhibition or displacement. Lower therefore signals a stronger hold on the target. The term IC50 denotes the midpoint of a concentration-inhibition curve. Higher therefore signals lower potency. As usually defined, the Cmax is the highest concentration seen after dosing. What is called Vdss is a proportionality between amount in the body and measured concentration, not a real space. One may read the clearance as the rate of elimination divided by the concentration. Take `CCCCN(CC)c1nc(C)nc2c1c(C)cn2-c1c(C)cc(C)cc1C` [CP-154526]: the Ki in series [1] is over 10000 nM. Besides, the IC50 in series [2] turned out to be 5.5 nM. The compound also displayed a Cmax in series [3] of 367 ng/mL. Further, the T1/2 in the series listed under Rattus norvegicus [4] amounted to 1.5 h. For the same compound, the Vdss in the series filed under Rattus norvegicus [5] stood at 6.7 L/kg. Besides, in series [6], the clearance was determined as 82 mL/min/kg. The bioavailability in series [7] was determined as 37%.
